In PMC4732916 (Journal of medicinal chemistry, 2016):
Like-named read-outs stand apart in the source and are kept apart here.

How the values were obtained:
WM115 melanoma cells = experiment: Cellular assays, EC50 quoted in text without S100B level; assay type: cell-based, human; conditions: for EC50: Homo sapiens; for S100B-dependent killing (high vs low S100B cells): S100B-knockdown cell lines, result in words
Ca^2+-loaded S100B = target: T1, Ca^2+-loaded S100B (Rattus norvegicus, UniProt P04631); experiment: Fluorescence polarization competition assay; assay type: binding; conditions: Site 1 probe; result in words
T1 sequence (P04631 1-92): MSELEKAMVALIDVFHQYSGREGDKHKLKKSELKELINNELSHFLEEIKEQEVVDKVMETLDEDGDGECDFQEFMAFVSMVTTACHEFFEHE
Summary of the method: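 Competition of test compound with 10 nM TAMRA-labelled TRTK12 peptide (CapZ residues 265-276), bound to Site 1 of 1 μM rat S100B, all final concentrations. Compound titrated from the highest attainable concentration. Fluorescence polarization read at room temperature, ex 544 nm/em 590 nm.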

Ca^2+-S100B = target: T2, Ca^2+-S100B (Rattus norvegicus, UniProt P04631); experiment: HSQC NMR of Ca2+-loaded S100B with SBiX compounds; assay type: binding; conditions: result in words; for effect on NMR spectra of Ca^2+-S100B (chemical shift perturbations / broadening): compared with pentamidine and heptamidine
T2 sequence (P04631 1-92): T1 sequence (P04631 1-92)
Summary of the method: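 Samples: 15N-labelled rat S100B (purified >99%) at 0.1 mM subunit with 0.125 mM test compound, 10 mM CaCl2, 15 mM NaCl, 0.34 mM NaN3, 0.2% TPEN, 5% DMSO-d6, 10% D2O, 10 mM HEPES pH 7.2. 1H-15N HSQC spectra; 15N shifts indirectly referenced (ratio 0.10132905). Spectra were inspected visually for combined 1H+15N chemical shift perturbations to map the binding site.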

[1] = system: WM115 melanoma cells transfected with shRNA^S100B (low S100B); experiment: SYBR Green cell proliferation; assay type: cell-based, human; conditions: read-out: Low S100B EC50 Mean ± S.D.
[2] = WM-115, read-out: EC50 in cellular assays

Row | EC50 (WM115 melanoma cells; [2]) [µM] | ability to compete with TAMRA-TRTK probe in FPCA (Ca^2+-loaded S100B) | binding to Ca^2+-S100B as measured using NMR (Ca^2+-S100B) | Molecule | further results
1 | < 1 | neither was able to compete | ability to bind | N=C(NC(=O)Nc1ccccc1)c1ccc(OCCCCCCCOc2ccc(C(=N)NC(=O)Nc3ccccc3)cc2)cc1 [compound 10, 4,4′-(heptane-1,7-diylbis(oxy))bis(N-(phenylcarbamoyl)benzimidamide)] | –
2 | 5 to 20 | – | – | c1cc(C2=NCCCCN2)ccc1OCCCCCCCOc1ccc(C2=NCCCCN2)cc1 [7a, 1,7-bis(4-(4,5,6,7-tetrahydro-1H-1,3-diazepin-2-yl)phenoxy)heptane] | –
3 | – | – | – | c1cc(C2=NCCN2)ccc1OCCCCCOc1ccc(C2=NCCN2)cc1 [5b, 1,5-bis(4-(4,5-dihydro-1H-imidazol-2-yl)phenoxy)pentane] | effect on NMR spectra of Ca^2+-S100B (chemical shift perturbations / broadening) (Ca^2+-S100B): significant broadening
4 | – | – | – | c1cc(C2=NCCN2)ccc1OCCCCCCCCOc1ccc(C2=NCCN2)cc1 [5d, 1,8-bis (4-(4,5-dihydro-1H-imidazol-2-yl)phenoxy) octane] | effect on NMR spectra of Ca^2+-S100B (chemical shift perturbations / broadening) (Ca^2+-S100B): significant broadening
5 | 25 to 45 | – | – | c1cc(C2=NCCCN2)ccc1OCCCCCCCCOc1ccc(C2=NCCCN2)cc1 [6d, 1,8-bis(4-(1,4,5,6-tetrahydropyrimidin-2-yl)phenoxy)octane] | –
6 | 25 to 45 | – | – | c1cc(C2=NCCCN2)ccc1OCCCCCCOc1ccc(C2=NCCCN2)cc1 [6c, 1,6-bis(4-(1,4,5,6-tetrahydropyrimidin-2-yl)phenoxy)hexane] | –
7 | 200 to 600 | – | – | c1cc(C2=NCCCN2)ccc1OCCCCCOc1ccc(C2=NCCCN2)cc1 [6b, 1,5-bis(4-(1,4,5,6-tetrahydropyrimidin-2-yl)phenoxy)pentane] | effect on NMR spectra of Ca^2+-S100B (chemical shift perturbations / broadening) (Ca^2+-S100B): significant broadening
8 | – | – | – | N=C(N)c1ccc(OCCCCCOc2ccc(C(=N)N)cc2)cc1 [4b, pentamidine, reference compound] | EC50 (WM115 melanoma cells; WM-115, read-out: ^CellsEC50): 26 µM
9 | 250 to 300 | – | – | c1cc(C2=NCCCCN2)ccc1OCCCCCCOc1ccc(C2=NCCCCN2)cc1 [7c, 1,6-bis(4-(4,5,6,7-tetrahydro-1H-1,3-diazepin-2-yl)phenoxy)hexane] | –
10 | – | – | – | N=C(N)c1ccc(OCCCCCCCOc2ccc(C(=N)N)cc2)cc1 [4a, Heptamidine] | S100B-dependent killing (high vs low S100B cells) (WM115 melanoma cells): selectivity in killing melanoma cells with high S100B over those with low S100B was clearly observed
11 | 130 to 150 | neither was able to compete | ability to bind | CNC(=O)NC(=N)c1ccc(OCCCCCCCOc2ccc(C(=N)NC(=O)NC)cc2)cc1 [compound 11, 4,4′-(heptane-1,7-diylbis (oxy))bis(N-(methylcarbamoyl)benzimidamide)] | –
12 | 5 to 20 | – | – | c1cc(C2=NCCCCN2)ccc1OCCCCCOc1ccc(C2=NCCCCN2)cc1 [7b, 1,5-bis (4-(4,5,6,7-tetrahydro-1H-1,3-diazepin-2-yl)phenoxy)pentane] | –
13 | – | found to inhibit TAMRA-TRTK binding | found to bind | N=C(N)c1ccc(Oc2ccc(-c3cc4ccc(C(=N)N)cc4[nH]3)cc2)cc1 [compound 17, 2-(4-(4-carbamimidoylphenoxy)phenyl)-1H-indole-6-carboximidamide] | S100B-dependent killing (high vs low S100B cells) (WM115 melanoma cells): no S100B-dependent killing
14 | 200 to 600 | – | – | c1cc(C2=NCCCN2)ccc1OCCCCCCCOc1ccc(C2=NCCCN2)cc1 [6a, 1,7-bis (4-(1,4,5,6-tetrahydropyrimidin-2-yl)phenoxy)heptane] | –
15 | 40 to 50 | neither was able to compete | bound weakly | N=C(N)c1ccc(OCCCN(CCCOc2ccc(C(=N)N)cc2)Cc2ccccc2)cc1 [16a, 4,4′-(((benzylazanediyl)bis(propane-3,1-diyl))bis(oxy))dibenzimidamide] | –
16 | 5 to 20 | – | – | c1cc(C2=NCCCCN2)ccc1OCCCCCCCCOc1ccc(C2=NCCCCN2)cc1 [7d, 1,8-bis (4-(4,5,6,7-tetrahydro-1H-1,3-diazepin-2-yl)phenoxy)octane] | –
17 | – | – | – | hexamidine [4c] | EC50 [1]: 234 ± 7.9 µM
18 | 35 to 40 | found to compete | interacted | N=C(NCCCCCN)c1ccc(OCCCCCOc2ccc(C(=N)NCCCCCN)cc2)cc1 [compound 8, 4,4′-(pentane-1,5-diylbis(oxy))bis(N-(5-aminopentyl)benzimidamide)] | –
19 | – | – | – | c1cc(C2=NCCN2)ccc1OCCCCCCOc1ccc(C2=NCCN2)cc1 [5c, 1,6-bis(4-(4,5-dihydro-1H-imidazol-2-yl)phenoxy)hexane] | effect on NMR spectra of Ca^2+-S100B (chemical shift perturbations / broadening) (Ca^2+-S100B): significant broadening
20 | > 500 | neither was able to compete | bound weakly | CCCN(CCCOc1ccc(C(=N)N)cc1)CCCOc1ccc(C(=N)N)cc1 [16b, 4,4′-(((propylazanediyl)bis(propane-3,1-diyl))bis(oxy))dibenzimidamide] | –
21 | – | found to compete | interacted | N=C(NCCCCCCCN)c1ccc(OCCCCCCCCOc2ccc(C(=N)NCCCCCCCN)cc2)cc1 [9b, 4,4′-(octane-1,8-diylbis (oxy))bis(N-(7-aminoheptyl)benzimidamide)] | effect on NMR spectra of Ca^2+-S100B (chemical shift perturbations / broadening) (Ca^2+-S100B): significant broadening
22 | – | found to compete | interacted | N=C(NCCCCCCCN)c1ccc(OCCCCCCCOc2ccc(C(=N)NCCCCCCCN)cc2)cc1 [9a, 4,4′-(heptane-1,7-diylbis(oxy))bis(N-(7-aminoheptyl)benzimidamide)] | effect on NMR spectra of Ca^2+-S100B (chemical shift perturbations / broadening) (Ca^2+-S100B): significant broadening
